Measured values as given in publication PMC5259643 (Journal of Veterinary Internal Medicine, 2017).
Read-outs that look alike come from different tables or passages of the source.

How the values were obtained:
[1] = system: Leishmania infantum; test: Randomized allopurinol‐controlled trial in dogs with clinical leishmaniosis; type: in vivo; details: bone marrow; with MGA
[2] = ref previously reported data; cited from earlier work
[3] = Transcutaneous ICG plasma disappearance rate; type: in vivo, dogs
In short: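 Healthy dogs received indocyanine green 0.5 mg/kg IV daily on three days. The plasma disappearance rate was read transcutaneously with a monitor probe, and the intrasubject coefficient of variation was calculated from the daily values.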

[4] = biological target: T1, serum angiotensin‐converting enzyme (ACE) (Canis lupus familiaris, UniProt A0A8I3S3I6); test: Serum ACE activity after benazepril with or without pimobendan; type: in vivo, dogs; details: for serum ACE activity versus baseline: days 1 and 15
T1 sequence (A0A8I3S3I6 31-1241): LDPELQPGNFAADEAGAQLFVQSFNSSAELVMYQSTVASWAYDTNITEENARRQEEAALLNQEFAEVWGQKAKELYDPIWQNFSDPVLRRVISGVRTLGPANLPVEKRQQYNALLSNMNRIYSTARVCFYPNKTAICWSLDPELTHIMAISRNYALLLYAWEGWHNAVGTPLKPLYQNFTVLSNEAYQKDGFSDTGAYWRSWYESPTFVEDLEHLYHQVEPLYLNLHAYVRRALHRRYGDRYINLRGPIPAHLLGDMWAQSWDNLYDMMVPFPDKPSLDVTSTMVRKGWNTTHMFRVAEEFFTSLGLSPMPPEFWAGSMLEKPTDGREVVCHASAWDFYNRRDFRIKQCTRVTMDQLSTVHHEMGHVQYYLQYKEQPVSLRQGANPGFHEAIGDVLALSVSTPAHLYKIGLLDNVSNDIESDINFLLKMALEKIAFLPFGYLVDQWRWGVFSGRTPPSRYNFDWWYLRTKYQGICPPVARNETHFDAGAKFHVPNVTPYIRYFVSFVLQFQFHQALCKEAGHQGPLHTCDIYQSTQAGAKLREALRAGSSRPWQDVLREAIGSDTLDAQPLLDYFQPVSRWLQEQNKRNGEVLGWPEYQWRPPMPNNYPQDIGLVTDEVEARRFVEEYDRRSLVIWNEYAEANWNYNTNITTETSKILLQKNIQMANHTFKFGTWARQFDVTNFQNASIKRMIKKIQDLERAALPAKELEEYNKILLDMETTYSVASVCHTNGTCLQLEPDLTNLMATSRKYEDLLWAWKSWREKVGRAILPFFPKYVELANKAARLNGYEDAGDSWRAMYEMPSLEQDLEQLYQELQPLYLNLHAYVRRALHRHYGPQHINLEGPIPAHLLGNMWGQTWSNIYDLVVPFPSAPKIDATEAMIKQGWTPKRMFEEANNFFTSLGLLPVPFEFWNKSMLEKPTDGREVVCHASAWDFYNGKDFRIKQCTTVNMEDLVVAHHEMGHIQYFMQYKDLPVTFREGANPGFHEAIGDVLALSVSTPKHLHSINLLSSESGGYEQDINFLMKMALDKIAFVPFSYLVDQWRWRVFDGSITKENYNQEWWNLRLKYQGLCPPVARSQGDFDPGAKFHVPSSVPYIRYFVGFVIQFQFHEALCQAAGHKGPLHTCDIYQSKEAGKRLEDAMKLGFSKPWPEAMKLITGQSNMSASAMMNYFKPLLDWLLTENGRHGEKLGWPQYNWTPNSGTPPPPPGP
In short: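 In a prospective, randomised, parallel-group design, 48 healthy beagles were split into four groups: placebo twice daily; benazepril 0.5 mg/kg once each morning; benazepril 0.25 mg/kg twice daily; or benazepril 0.25 mg/kg plus pimobendan 0.125 mg/kg, both twice daily. Dosing was oral for 15 days. Serum ACE was assayed radio-enzymatically at baseline, at 12 post-dose times on day 1, and on day 15 (steady state).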

[5] = system: Aelurostrongylus abstrusus; Angiostrongylus vasorum; test: Lungworm infection in cats and dogs in Rome treated with fenbendazole; type: in vivo
In short: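 Animals were diagnosed by faecal testing, BAL, lung cytology or post mortem. All received fenbendazole 50 mg/kg for 3 weeks, with further therapy according to clinical status; outcome was recorded.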

[6] = system: feline liver organoids; test: Lipid accumulation in liver organoids exposed to free fatty acids; type: cell-based, cats; details: LD540, flow cytometry
In short: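 Feline liver organoids were incubated with vehicle or free fatty acids and stained with the lipophilic dye LD540. Fluorescence was quantified by flow cytometry. β-oxidation of excess fatty acids was probed with a CPT-1 inhibitor and with L-carnitine supplementation.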

[7] = biological target: Steroidogenic factor‐1 (SF‐1) (Canis lupus familiaris, UniProt A0A5K7W231); test: Cortisol and mRNA in normal canine primary adrenocortical cell suspensions; type: cell-based, dogs; details: 10^‐8 to 10^‐5 M
In short: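 Primary adrenocortical cells from normal canine adrenals were cultured as suspensions, with synthetic ACTH added to mimic hypercortisolism. Cells were exposed to SF-1 inverse agonists, with a DMSO vehicle control. Cortisol was measured in the culture media. RT-qPCR gave relative mRNA expression of steroidogenic enzymes, SF-1 and MC2R.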

[8] = system: bacteria isolated from urinary cultures; test: Urine culture sensitivity in dogs with DM and/or HAC; type: cell-based
[9] = system: E.Coli; test: Cat with E.coli associated granulomatous colitis; type: in vivo
[10] = dogs with HAC; ref other studies; cited from earlier work
[11] = Laryngoscopy with doxapram stimulation in dogs with brachycephalic syndrome; type: in vivo
[12] = Sedation of dogs with stage B2 MMVD; type: in vivo
[13] = Management of Addisonian crisis; type: in vivo, dogs; details: for outcome: HSS CRI 0.3 to 0.625 mg/kg/h (n = 7), dexamethasone IV 0.05 to 0.3 mg/kg (n = 8)
[14] = Oral torasemide in cats with CHF; type: in vivo
In short: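 Cats with CHF, previously on furosemide (median 6 mg/kg/24 h), were switched to oral torasemide. The median starting dose was 0.5 mg/kg/24 h (range 0.1–0.75), given once daily or split twice daily. Renal values and potassium were rechecked at follow-up.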

[15] = Cortisol monitoring in dogs with hyperadrenocorticism on trilostane; type: in vivo
In short: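 Multicentre open-label prospective study in dogs with hyperadrenocorticism on trilostane. Serum cortisol was measured pre-trilostane, 3 h post-trilostane, and 1 h post-ACTH stimulation.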

[16] = Echocardiography, blood pressure and heart rate before and after sedation; type: in vivo, cats; details: ten minutes after sedation
[17] = system: Capillaria aerophila; test: Anthelmintic treatment of feline lungworm infection; type: in vivo, cats; details: single administration, one cat
[18] = Simvastatin in dogs with hyperlipidemia; type: in vivo; details: three months; n = 5; range 181–399
[19] = system: Troglostrongylus brevior; test: Anthelmintic treatment of feline lungworm infection; type: in vivo, cats; details: single administration; moxidectin n = 2, emodepside n = 1
[20] = system: T. brevior/A. abstrusus; test: Anthelmintic treatment of feline lungworm infection; type: in vivo, cats; details: five of six cats
In short: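 Cats with natural Troglostrongylus brevior/Aelurostrongylus abstrusus co-infection were treated with one of: single topical emodepside (n = 1), single oral milbemycin oxime (n = 2), or moxidectin given two (n = 2) or three (n = 1) times. Clinical course and time to recovery were followed.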

[21] = Hypothyroidism after low‐dose radioiodine in hyperthyroid cats; type: in vivo; details: 30 hypothyroid cats supplemented
In short: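 Hyperthyroid cats successfully treated with low-dose 131I (n = 569) had serum T4 and TSH measured at 1, 3, 6, 12 and ≥18 months after treatment. Cats that developed high TSH were classed as overtly hypothyroid if T4 was low, or subclinically hypothyroid if T4 was normal.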

Sequence of Steroidogenic factor‐1 (SF‐1) (A0A5K7W231 1-461): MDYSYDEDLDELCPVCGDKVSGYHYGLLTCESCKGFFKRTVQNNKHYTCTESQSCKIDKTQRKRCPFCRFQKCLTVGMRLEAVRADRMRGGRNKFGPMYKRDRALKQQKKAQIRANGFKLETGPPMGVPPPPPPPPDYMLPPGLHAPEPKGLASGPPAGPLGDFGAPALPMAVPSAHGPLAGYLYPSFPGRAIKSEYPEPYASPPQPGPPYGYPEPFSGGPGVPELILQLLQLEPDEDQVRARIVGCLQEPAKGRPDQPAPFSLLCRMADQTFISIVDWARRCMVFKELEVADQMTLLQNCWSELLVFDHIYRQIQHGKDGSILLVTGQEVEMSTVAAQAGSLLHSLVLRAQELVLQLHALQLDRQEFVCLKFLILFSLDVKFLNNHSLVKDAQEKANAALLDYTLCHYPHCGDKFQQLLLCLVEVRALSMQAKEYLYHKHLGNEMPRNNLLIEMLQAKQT

Oc1ncnc2[nH]ncc12 [allopurinol]
parasite load by RT‐QPCR [1]: significantly reduced parasite load

CC1(C)C(/C=C/C=C/C=C/C=C2\N(CCCCS(=O)(=O)O)c3ccc4ccccc4c3C2(C)C)=[N+](CCCCS(=O)(=O)[O-])c2ccc3ccccc3c21 [ICG, Indocyanine green]
mean ICG‐PDR [2]: 7.79 ± 3.3 %/min
mean ICG‐PDR ([3]; day one, 0.5 mg/kg IV, six healthy Beagles, transcutaneous): 7.8 ± 3.4 %/min
mean ICG‐PDR ([3]; day three): 7.9 ± 2.6 %/min
mean ICG‐PDR ([3]; day two): 8.8 ± 3.7 %/min
highest individual %CV ([3]; dog, in vivo): 52.5%
mean intrasubject %CV of ICG‐PDR ([3]; three consecutive days): 35.9 ± 16.8%

CCOC(=O)[C@H](CCc1ccccc1)N[C@H]1CCc2ccccc2N(CC(=O)O)C1=O [benazepril]
serum ACE activity versus baseline ([4]; group B, 0.5 mg/kg once daily PO): significant reductions in serum ACE activity compared to baseline
serum ACE activity versus baseline ([4]; group C, 0.25 mg/kg twice daily PO): significant reductions in serum ACE activity compared to baseline
0.25 mg/kg twice daily compared to 0.5 mg/kg once daily ([4]; non‐inferiority shown): equivalent inhibition of serum ACE activity

COC(=O)Nc1nc2ccc(Sc3ccccc3)cc2[nH]1 [fenbendazole]
outcome in dogs ([5]; 50 mg/kg for 3 weeks plus other therapy, 21 dogs): Five dogs died; the others recovered
outcome in cats ([5]; 50 mg/kg for 3 weeks, 20 cats): fully recovered

C[N+](C)(C)C[C@H](O)CC(=O)[O-] [L‐carnitine]
lipid accumulation under excess FFA [6]: attenuated

CCOC(=O)C(C)Oc1cccc2c(=O)n(CC(=O)Nc3ccc4c(c3)OCCO4)ccc12 (stereo not drawn) [IsoqA]
effect on cortisol production [7]: no significant effect on cortisol production

CCN1CCN(c2cc3c(cc2F)c(=O)c(C(=O)O)cn3C2CC2)CC1 [enrofloxacin]
bacterial resistance [8]: 38%
clinical response ([9]; 5 mg/kg SID for 6 weeks, one cat): complete resolution of clinical signs
remission sustained ([9]; to date): 4 months

Clc1ccc(C(c2ccccc2Cl)C(Cl)Cl)cc1 (stereo not drawn) [mitotane]
mean survival time [10]: 985 ± 57 days

CCN1CC(CCN2CCOCC2)C(c2ccccc2)(c2ccccc2)C1=O.Cl (stereo not drawn) [Dxp, doxapram hydrochloride]
mean degree of laryngeal collapse (0 to 3) ([11]; after 1.1 mg/kg IV, before 1.64 [0–3], P < 0.001, 26 dogs): 1.07 [0–3]
laryngeal abduction ([11]; after injection): significant abduction of laryngeal cartilages could be observed in all dogs

Cc1cccc(C(C)c2cnc[nH]2)c1C (stereo not drawn) [M group, medetomidine]
regurgitant jet area (ARJ/LAA) ([12]; T1, 30 minutes after medetomidine, n = 8 per group): significantly decreased
body weight‐indexed LVIDs ([12]; T1, P < 0.05): increased
shortening fraction ([12]; T1, P < 0.05): decreased

CCOC(=O)[C@@]1(CCCCCCOc2ccc(Cl)cc2)CO1 [etomoxir]
lipid accumulation under excess FFA [6]: enhanced

C[C@]12CCC(=O)C=C1CC[C@@H]1[C@@H]2[C@@H](O)C[C@@]2(C)[C@H]1CC[C@]2(O)C(=O)COC(=O)CCC(=O)O [HSS, hydrocortisone sodium succinate]
outcome [13]: all patients surviving to discharge
median time for Na+ concentration to normalise ([13]; group A (HSS) versus group B (dexamethasone), P = 0.0424): significantly shorter in group A compared to group B

Cc1cccc(Nc2ccncc2S(=O)(=O)NC(=O)NC(C)C)c1 [torasemide]
main adverse clinical effect ([14]; in vivo): worsening azotaemia
tolerability ([14]; in vivo): tolerated by this population of cats with CHF
median survival time after commencing torasemide ([14]; range 7–177 d, 11 cats): 48 days

C[C@]12CC[C@H]3[C@@H](CC[C@@]45O[C@@H]4C(O)=C(C#N)C[C@]35C)[C@@H]1CC[C@@H]2O [trilostane]
median cortisol pre‐trilostane ([15]; 21 dogs, 45 pairs on same dose): 114.0 nmol/L
median cortisol 1 hour post‐ACTH stimulation ([15]; dog, in vivo): 110.0 nmol/L
median cortisol 3 hours post‐trilostane ([15]; significantly lower than the other two): 53.5 nmol/L
mean survival time [10]: 1051 ± 78 days

dexmedetomidine and buprenorphine
IVSd, IVSs, LVPWd, LVPWs, Ao, La/Ao, pulmonic acceleration time [16]: did not differ pre‐ and post‐sedation
LVIDd, LVIDs, RVIDd, LA, pulmonic deceleration time, SBP, DBP, MAP ([16]; 50 cats, P ≤ 0.022): increased after sedation
Vmax Ao, Vmax A pulm, FS, AT/DT and HR ([16]; P < 0.0001): decreased after sedation

eprinomectin
outcome [17]: healthy after two weeks

CCC(C)(C)C(=O)O[C@H]1C[C@@H](C)C=C2C=C[C@H](C)[C@H](CC[C@@H]3C[C@@H](O)CC(=O)O3)[C@H]21 [simvastatin]
plasma cholesterol [18]: 298 ± 109.9

C[C@@H]1C[C@H]2[C@@H]3CCC4=CC(=O)C=C[C@]4(C)[C@@]3(F)[C@@H](O)C[C@]2(C)[C@@]1(O)C(=O)CO [dexamethasone]
outcome [13]: all patients surviving to discharge

CO/N=C1\C[C@]2(C[C@@H]3C[C@@H](C/C=C(\C)C[C@@H](C)/C=C/C=C4\CO[C@@H]5[C@H](O)C(C)=C[C@@H](C(=O)O3)[C@]45O)O2)O[C@H](/C(C)=C/C(C)C)[C@H]1C [moxidectin]
time to recovery [19]: 14 to 42 days
time to being healthy [20]: 14 to 42 days

N[C@@H](Cc1cc(I)c(Oc2cc(I)c(O)c(I)c2)c(I)c1)C(=O)O [Levothyroxine]
serum TSH and creatinine [21]: significantly decreased both serum TSH and creatinine concentrations
